Tests used:
[1] = system: MS2 coat protein; experiment: apparent Kd, MS2 coat protein; higher = weaker binding; RNA-MaP array
Method in brief: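 Designed RNAs were transcribed on an Illumina sequencing chip from sequenced DNA templates. They were incubated at room temperature with fluorescently labeled MS2 coat protein at 1.5 nM to 3 μM, for 0.8–1.5 h at the lowest to 10–20 min at the highest concentrations, in Tris-HCl pH 7.5 buffer with KCl, MgCl2, BSA, DTT, tRNA and Tween20, with or without input ligand. Apparent Kd is the median of per-cluster binding-curve fits. Designs measured on fewer than 10 clusters were excluded.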

[2] = system: MS2 coat protein; experiment: apparent Kd, MS2 coat protein; higher = weaker binding; RNA-MaP array; FMN 200 µM where present
Method in brief: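 Designs on Illumina sequencing-chip clusters, transcribed by stalled E. coli RNA polymerase, were exposed to SNAP-549-labelled MS2 coat protein in doubling steps from 0.7 or 1.5 nM up to 3 µM, without and then with constant ligand. The buffer held 100 mM Tris-HCl pH 7.5, 80 mM KCl, 4 mM MgCl2, BSA, DTT, yeast tRNA and Tween-20. Apparent Kd values are medians of filtered per-cluster binding-curve fits to green signal normalised to red-channel RNA signal and control-cluster median Fmax.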

[3] = designed as: OFF switch for flavin mononucleotide, no ligand
[4] = ligand present: flavin mononucleotide, designed as: OFF switch for flavin mononucleotide
[5] = designed as: ON switch for flavin mononucleotide, no ligand
[6] = ligand present: flavin mononucleotide, designed as: ON switch for flavin mononucleotide

Sequence	apparent Kd [2, 5] [nM]	apparent Kd [2, 6] [nM]	apparent Kd [2, 3] [nM]	apparent Kd [2, 4] [nM]	other results
AGCAUGGUUGGAGGAUAUUCCGCCGUAGUGCUGAAUCCCGGACAUGAGGAUCACCCAUGUGAGCGGAAGAAGGCCAAGUUGUCC					apparent Kd [1, 3]: 15.5 nM; apparent Kd [1, 4]: 63.2 nM
CCUCACGAAAUCGAUGAAAGCAUGUGGCACCGAGGACCGGUACGGCCGCCACUCGCAUCCACACAUGAGGAUCACCCAUGUAAGA					apparent Kd ([1]; designed as: OFF switch for tryptophan, no ligand): 39.3 nM; apparent Kd ([1]; ligand present: tryptophan, designed as: OFF switch for tryptophan): 51.6 nM
ACAUACAUUCGAGGAUAUCGGUGAGAAAUUUUACGAGAAGGCGAUUCAUGAUUUAUUAUUUUGGACAUGAGGAUCACCCAUGUA	83.5	34.1			
AAAUUCUGAGGAUAUCGAUGUUUGUACAUGAGGAUCACCCAUGUCCUUUUUAUUUUUUCUCGAGAAGGCAGUGUAU			38.1	35.3	
UUAUUAAGUGUGAGGAUAUGCUGGUCCUUGGAUCAGCAGAAGGCACAUGAGGAUCACCCAUGUACAAUAUUUUA			39	230	
ACCAUUUACUAGUUUUCUAUACAUGAGGAUCACCCAUGUUUUUAGGAUAUCAGCGUGAAACACGCUGAGAAGGAAGAACAUUCG			22.6	31.2	
UUAAUAGUAGGAUAUACAUGAGGAUCACCCAUGUAGCAACUACAUUAAGGAACCUGAUGUAGAAGGACUCCCAG			13.3	15.2	
UAUAUAUAGUAAGGAUAUGUAUAUACUUUAUAAACAGAAGGUACUGACAUGAGGAUCACCCAUGUUUUAGUGUGGGCAUGUAGA			75.9	102	
UGCGUUAAGCCCUUAAGUCGUCAACAUGAGGAUCACCCAUGUAGAAGGCAGCGGACGCAGCCGGCUGAGGAUAUACAUGUAGGU			7.9	10.5	
AAUUGACACGUAGGAUAUCGAUCUAAAUUAACUCGAGAAGGACGCACAUGAGGAUCACCCAUGUUUAAUGGAGUAGACAUGUUG			314	508	
UUUUACAUAGGAUAUAGUUGCUUUUACAUGAGGAUCACCCAUGUCUCUCCUCUCUCUCUUCUAGAAGGAUGUUUCU			54.7	46.5	
AGACCAGUUCUAGGAUAUGUGUGACGUGAGUAAACAGAAGGAGAACAUGAGGAUCACCCAUGUGGGCCAAUCAUCCUCACGUGG			44.9	371	
GGAGCACACAUUAACAUGAGGAUCACCCAUGUCAAAAGACAUGAGGAUAUGGAUCCGAAAAGGAUCCAGAAGGCAUGGUUCUCC	365	19.6			
GUCACACACCGCUCCGUGUCUGACAUGAGGAUCACCCAUGUGAGAAGGUAGCGUCGCAGUGACGUUAAGGAUAUCACGUACAGA			4.81	5.2	
AAUUUACAGCGAGGAUAUACAUGAGGAUCACCCAUGUAAUCAUAUGAUAUUUUUUUUGUAUGAGUGUAGAAGGCGCAAAUAAAA			10.2	9.61	
GCCGAACAUGAGGAUCACCCAUGUCUGGGUAAUCAAGGAUAUGGGAAGGCUUUGCCAUGACCAGAAGGUGGUUAUC	209	23.1			
AAAAAACAUGAGGAUCACCCAUGUGAGGAUAUCGAAAAGUCAAAGAAAAAGACGAAAACGAGAAGGCGCAAAAA			49.6	45.5	
UACCGCGACAACACGGUAUCACAUGAGGAUCACCCAUGUUCACAGGAUAUGCGAUAGCCAACGAAGCAGAAGGGUGAUUACUUA	37.3	263			
CCCUGUGGAGGAUAUUGCAAAGGUGACAUGAGGAUCACCCAUGUUGGACGUUAAGCACUGCAAGAAGGCCGGUUGA			50	24.5	
UCAUACAUGAGGAUCACCCAUGACAUGAGGAUCACCCAUGUGCAGGAUAUACGUGAUAUAAUAUAGUAGAAGGGCAGACCAAAA			42.8	55.1	
CUUUUUUGAGGAUAUUAGUAGUAAAUAAAUAAAAUUACUACUGAGAAGGCACAUGAGGAUCACCCAUGUUCCUC			16.3	26.9	
AUACUCAUGUAAGGAUAUGCAGCCGUUUCGGCUGCAGAAGGUACUAAAAUACAUGAGGAUCACCCAUGUCUCUCGCAUUGCGAG	753	117			
AGUAGAUCAGGAUAUACGUGAAAGGUCAAAGUGUCCAAUCUACAUGAGGAUCACCCAUGUAGAAGGGAUCUACA			15.2	14.6	

Sequence	apparent Kd [2, 5] [nM]	apparent Kd [2, 6] [nM]	apparent Kd [2, 3] [nM]	apparent Kd [2, 4] [nM]	other results
GCGGUCAACGUAGGAUAUCUUCAGCCACAGCACAUUGCUGUACAUGAGGAUCACCCAUGUCCUGGAGAGAAGGACGGACGGCAG	179	35.3			
GGACGUCACAUGAACAUGAGGAUCACCCAUGUAACUAGACAUGAGGAUAUGGUUCCUAAUUGGAACCAGAAGGCAUGGACGUCC	224	33			
GGGUACAUCGGAGGAUAUCAUGUAAAUACAUGAGGAUCACCCAUGUCGAUGGAGACAUCGGAGAUUGAGAAGGCCGAUUUACCG	184	8.4			
AAAAAACAUGAGGAUCACCCAUGUCAGGAUAUACGAUAAAAAAAAAAAAAAAAAAAAUGUAGAAGGGACAAAAA			78.3	73.9	
GCAGCUCCUGACAUGAGGAUCACCCAUGUUUAAUUAUUAAAUCAGGAUAUCCUCUCGAAACGAGAGGAGAAGGGAUAAGCUGCU	4.83	5.33			
CGAUAUAUGAAGGGCGAAAGCCCACAUGAGGAUCACCCAUGUAGAAGGCGAGCCGCAACGCGGCUCGAGGAUAUAUAGUAUACA			7.24	8.52	
AACGGGUCAGGAUAUUGUUAGUUUAGUUGUUUGUAUUAGUUCGAGAAGGGACAUGAGGAUCACCCAUGUGGUAA			66.1	62	
GUCGUGUGAGGAUAUGGAUAGACGCAGUGACAGUAAGCGACCUAGAAGGCACAUGAGGAUCACCCAUGUAUGUG			45.5	84.1	
AUCCCGAUAGCAGGAUAUUUCUGCAGUUGUGGUUAGGUCGCCCUACAUGAGGAUCACCCAUGUAGAGAGAAGGGCUGUGGUAAU			6.71	6.83	
AAUAACAGAGGAUAUACUAUUUUAUGUGUUUAUUGUUUUGAACAUGAGGAUCACCCAUGUAGAAGGCUGAAUAA			24.6	26.1	
CGGGUAUAUCGAGGAUAUAAGUCUAGGACAUGAGGAUCACCCAUGUAUGUCUUAGAAGGCGAUAUACCCAGCCUGUUACAGGCA	31	6.37			
GCACUUGCGUAGAAGGUACUAUAUAAUACACUGUAAGGAUAUACAUACAUGAGGAUCACCCAUGUAAAUGGAAUUUGCAAGUGC	6.62	6.49			
GCGGGUCCGGAGAAGGGUACCGUGGGUAUGAUACAUGAGGAUCACCCAUGUACAGGAUAUCCGGCAAAGAUGUGGCUAAGAGGG			257	34.5	
GCCUCACAUGAGGAUCACCCAUGUCAGGAUAUAGGAGAUGGCAGAAAUCCUACCAUCGCUAGAAGGGACUGGCA			43.4	76.4	
ACUUUACGAGGAUAUACUGUCGGGCCUCGGGCAUACAUACGACAUGAGGAUCACCCAUGUAGAAGGCGUUUACU			33.6	61.1	
GGGUACAUCGGAGGAUAUCAUGUAAAUACAUGAGGAUCACCCAUGUCGAUGGAGACAUCGGAGAUUGAGAAGGCCGAUGUUCCG	202	9.84			
GUCCAACAUGAGGAUCACCCAUGUGAGGAUAUGCGAAUUUCAUCAAAAGAUGAAAUUUGCAGAAGGCACAGGAC			20.2	32.8	
GGAUGACAUAGUCAUCCUUAACGAACAUGAGGAUCACCCAUGUAGGAUAUGCUACUCAAAGAGUAGCAGAAGGGCAUGUGUCUU			30.6	68.8	
UUCUGUGUGUGCUAGGGCUGCACAUGAGGAUCACCCAUGUACAGAAGGUGGACACGCACUGUGGCCAAGGAUAUGUAACAUGUU			11.2	36.2	
AGACAGUCAGGAUAUACAUGAGGAUCACCCAUGUUGAGAUGUGAAAGGGCAGGAAUAGGUAGAAGGGACGAGAG			34.6	33.7	
UUUUUAUUUGUAGGAUAUGGAGACAUGAGGAUCACCCAUGUAUGAUAAGCUAAAUUAUGCUGUGGCCAGAAGGAUAUUAUUUUU	43.9	49.7			
UAUAACUAACAGAAGGGUAUUUGGGAUCAUUAUUAGGAGGAAAUACUAUACAGGAUAUGUAAUACAUGAGGAUCACCCAUGUUC	20	15.7			
GGGUACAUCGGAGGAUAUCAUGUAAAUACAUGAGGAUCACCCAUGUCGAUGGAGACAUCGGAGAUUGAGAAGGCCGCUGUACCG	176	9.92			

Reference: the EternaBench riboswitch data
